Each block holds one molecule with its values, some of them ahead of it. Activity calls are given as the source filed them. The rule behind the calls is not given here.
Experiments:
[1] = tested on: MDA-MB-231; assay: Cytotoxicity against human MDA-MB-231 cells assessed as reduction in cell viability incubated for 72 hrs by MTT assay; type: functional, cell-based; settings: MDA-MB-231, 72 h
Summary of the method: (§1)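 MTT viability assay. Cells kept in DMEM with 10% FBS at 37 °C and 5% CO2. Seeded at 5×10^3 cells per well and exposed to a range of compound concentrations from 20 mM DMSO stocks. IC50 is the mean of triplicate measurements.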

[2] = tested on: PC-3; assay: Cytotoxicity against human PC-3 cells assessed as reduction in cell viability incubated for 72 hrs by MTT assay; type: functional, cell-based; settings: PC-3, 72 h; summary of the method: as §1
[3] = tested on: SH-SY5Y; assay: Cytotoxicity against human SH-SY5Y cells assessed as reduction in cell viability incubated for 72 hrs by MTT assay; type: functional, cell-based; summary of the method: as §1
[4] = Solubility of compound in water; type: physicochemical; settings: buffer
[5] = molecular target: T1, Aurora kinase A (Homo sapiens, UniProt O14965); assay: Inhibition of Aurora A (unknown origin) incubated for 1 hrs by HTRF assay
T1 sequence (O14965 whole entry): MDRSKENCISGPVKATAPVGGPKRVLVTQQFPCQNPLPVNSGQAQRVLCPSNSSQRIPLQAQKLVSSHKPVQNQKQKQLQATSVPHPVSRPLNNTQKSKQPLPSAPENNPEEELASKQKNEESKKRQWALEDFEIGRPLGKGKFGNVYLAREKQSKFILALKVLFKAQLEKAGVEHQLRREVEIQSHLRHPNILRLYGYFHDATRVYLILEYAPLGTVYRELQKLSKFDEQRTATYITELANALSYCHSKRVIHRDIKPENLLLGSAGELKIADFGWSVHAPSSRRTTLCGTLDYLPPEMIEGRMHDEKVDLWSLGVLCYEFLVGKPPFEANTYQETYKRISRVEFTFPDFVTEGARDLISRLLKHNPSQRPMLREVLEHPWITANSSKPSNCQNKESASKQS

[6] = molecular target: Aurora kinase B (Homo sapiens, UniProt Q96GD4); assay: Inhibition of Aurora B (unknown origin) incubated for 1 hrs by HTRF assay
[7] = tested on: MDA-MB-231; assay: Induction of apoptosis in human MDA-MB-231 cells assessed as viable cells at 1 uM incubated for 48 hrs by annexin V-FITC and PI staining based flow cytometry analysis (reference value: 90.49 %); type: functional; settings: read-out: Activity
[8] = tested on: MDA-MB-231; assay: Antiproliferative activity against human MDA-MB-231 cells assessed as reduction in cell growth incubated for 48 hrs; type: functional, cell-based; settings: dose 0.5-2 µM
[9] = tested on: MDA-MB-231; assay: Cytotoxicity against human MDA-MB-231 cells assessed as cell shrinkage at >1 uM incubated for 48 hrs; type: functional, cell-based; settings: dose microM >1, time 48.0 hrs
[10] = tested on: MDA-MB-231; assay: Cytotoxicity against human MDA-MB-231 cells assessed as cell blebbing at >1 uM incubated for 48 hrs; type: functional, cell-based; settings: dose microM >1, time 48.0 hrs
[11] = molecular target: T2, Aurora kinase A (Homo sapiens) (UniProt O14965); assay: Inhibition of Aurora A in human MDA-MB-231 cells assessed as reduction in Aurora Thr288 residue phosphorylation incubated for 24 hrs by Western blot analysis; type: cell-based; settings: dose 1-4 µM
T2 sequence (whole entry): T1 sequence (O14965 whole entry)
Summary of the method: (§2)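 MDA-MB-231 cells exposed to DMSO or drug at set concentrations for 24 h. Western blot for phospho-Aurora A at Thr288 or phospho-histone H3 at Ser10, with total Aurora A, histone H3 and GAPDH antibodies also used. Bands quantified by densitometry.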

[12] = molecular target: T2, Aurora kinase A (Homo sapiens); assay: Inhibition of Aurora A in human MDA-MB-231 cells assessed as reduction in Histone H3 phosphorylation incubated for 24 hrs by Western blot analysis; type: cell-based; settings: dose 1-4 µM; summary of the method: as §2
[13] = tested on: MDA-MB-231; assay: Induction of cell cycle arrest in human MDA-MB-231 cells assessed as increase G2/M phase accumulation incubated for 24 hrs by PI staining based flow cytometry analysis; type: functional; settings: dose 1-4 µM
[14] = tested on: MDA-MB-231; assay: Induction of cell cycle arrest in human MDA-MB-231 cells assessed as G0/G1 phase accumulation at 1 uM incubated for 24 hrs by PI staining based flow cytometry analysis (reference value: 42.84 %); type: functional
[15] = tested on: MDA-MB-231; assay: Induction of cell cycle arrest in human MDA-MB-231 cells assessed as S phase accumulation at 1 uM incubated for 24 hrs by PI staining based flow cytometry analysis (reference value: 38.65 %); type: functional
[16] = tested on: MDA-MB-231; assay: Induction of cell cycle arrest in human MDA-MB-231 cells assessed as G2/M phase accumulation at 1 uM incubated for 24 hrs by PI staining based flow cytometry analysis (reference value: 16.62 %); type: functional
[17] = tested on: MDA-MB-231; assay: Induction of cell cycle arrest in human MDA-MB-231 cells assessed as G0/G1 phase accumulation at 2 uM incubated for 24 hrs by PI staining based flow cytometry analysis (reference value: 42.84 %); type: functional
[18] = tested on: MDA-MB-231; assay: Induction of cell cycle arrest in human MDA-MB-231 cells assessed as S phase accumulation at 2 uM incubated for 24 hrs by PI staining based flow cytometry analysis (reference value: 38.65 %); type: functional
[19] = tested on: MDA-MB-231; assay: Induction of cell cycle arrest in human MDA-MB-231 cells assessed as G2/M phase accumulation at 2 uM incubated for 24 hrs by PI staining based flow cytometry analysis (reference value: 16.62 %); type: functional
[20] = tested on: MDA-MB-231; assay: Induction of cell cycle arrest in human MDA-MB-231 cells assessed as G0/G1 phase accumulation at 4 uM incubated for 24 hrs by PI staining based flow cytometry analysis (reference value: 42.84 %); type: functional
[21] = tested on: MDA-MB-231; assay: Induction of cell cycle arrest in human MDA-MB-231 cells assessed as S phase accumulation at 4 uM incubated for 24 hrs by PI staining based flow cytometry analysis (reference value: 38.65 %); type: functional
[22] = tested on: MDA-MB-231; assay: Induction of apoptosis in human MDA-MB-231 cells assessed as early apoptotic cells at 1 uM incubated for 48 hrs by annexin V-FITC and PI staining based flow cytometry analysis (reference value: 3.90 %); type: functional
[23] = tested on: MDA-MB-231; assay: Induction of apoptosis in human MDA-MB-231 cells assessed as late apoptotic cells at 1 uM incubated for 48 hrs by annexin V-FITC and PI staining based flow cytometry analysis (reference value: 2.52 %); type: functional
[24] = tested on: MDA-MB-231; assay: Induction of apoptosis in human MDA-MB-231 cells assessed as necrotic cells at 1 uM incubated for 48 hrs by annexin V-FITC and PI staining based flow cytometry analysis (reference value: 3.08 %); type: functional
[25] = tested on: MDA-MB-231; assay: Induction of apoptosis in human MDA-MB-231 cells assessed as viable cells at 2 uM incubated for 48 hrs by annexin V-FITC and PI staining based flow cytometry analysis (reference value: 90.49 %); type: functional; settings: read-out: Activity
[26] = tested on: MDA-MB-231; assay: Induction of apoptosis in human MDA-MB-231 cells assessed as early apoptotic cells at 2 uM incubated for 48 hrs by annexin V-FITC and PI staining based flow cytometry analysis (reference value: 3.90 %); type: functional
[27] = tested on: MDA-MB-231; assay: Induction of apoptosis in human MDA-MB-231 cells assessed as late apoptotic cells at 2 uM incubated for 48 hrs by annexin V-FITC and PI staining based flow cytometry analysis (reference value: 2.52 %); type: functional
[28] = tested on: MDA-MB-231; assay: Induction of apoptosis in human MDA-MB-231 cells assessed as necrotic cells at 2 uM incubated for 48 hrs by annexin V-FITC and PI staining based flow cytometry analysis (reference value: 3.08 %); type: functional
[29] = tested on: MDA-MB-231; assay: Induction of apoptosis in human MDA-MB-231 cells assessed as viable cells at 4 uM incubated for 48 hrs by annexin V-FITC and PI staining based flow cytometry analysis (reference value: 90.49 %); type: functional; settings: read-out: Activity
[30] = tested on: MDA-MB-231; assay: Induction of apoptosis in human MDA-MB-231 cells assessed as early apoptotic cells at 4 uM incubated for 48 hrs by annexin V-FITC and PI staining based flow cytometry analysis (reference value: 3.90 %); type: functional
[31] = tested on: MDA-MB-231; assay: Induction of apoptosis in human MDA-MB-231 cells assessed as late apoptotic cells at 4 uM incubated for 48 hrs by annexin V-FITC and PI staining based flow cytometry analysis (reference value: 2.52 %); type: functional
[32] = tested on: MDA-MB-231; assay: Induction of apoptosis in human MDA-MB-231 cells assessed as necrotic cells at 4 uM incubated for 48 hrs by annexin V-FITC and PI staining based flow cytometry analysis (reference value: 3.08 %); type: functional
[33] = tested on: MDA-MB-231; assay: Induction of apoptosis in human MDA-MB-231 cells assessed as increase in caspase-9 cleavage at 1 to 4 uM incubated for 48 hrs by Western blot analysis; type: functional, cell-based; settings: dose 1-4 µM
Summary of the method: (§3)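 MDA-MB-231 cells treated for 48 h at set concentrations. Cleaved PARP, cleaved caspase-3 and cleaved caspase-9 detected by Western blot and quantified by densitometry. Mean ± SEM, n = 3.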

[34] = tested on: MDA-MB-231; assay: Induction of apoptosis in human MDA-MB-231 cells assessed as increase in caspase-3 cleavage at 1 to 4 uM incubated for 48 hrs by Western blot analysis; type: functional, cell-based; settings: dose 1-4 µM; summary of the method: as §3
[35] = tested on: MDA-MB-231; assay: Induction of apoptosis in human MDA-MB-231 cells assessed as increase in PARP cleavage at 1 to 4 uM incubated for 48 hrs by Western blot analysis; type: functional, cell-based; settings: dose 1-4 µM; summary of the method: as §3
[36] = tested on: MDA-MB-231; assay: Induction of apoptosis in human MDA-MB-231 cells; type: functional, cell-based; settings: dose 1-4 µM
[37] = tested on: MDA-MB-231; assay: Induction of cell cycle arrest in human MDA-MB-231 cells assessed as G2/M phase accumulation at 5 uM incubated for 16 hrs by PI staining based flow cytometry analysis (reference value: 16.62 %)
[38] = tested on: MDA-MB-231 (Homo sapiens); assay: Anticlonogenic activity against human MDA-MB-231 cells assessed as inhibition of colony formation at 0.5 to 2 uM incubated for 72 hrs followed by replacement of medium and measured after 10 days by crystal violet staining based visual analysis; settings: dose 0.5-2 µM

Sequence of Aurora kinase B (Q96GD4 whole entry): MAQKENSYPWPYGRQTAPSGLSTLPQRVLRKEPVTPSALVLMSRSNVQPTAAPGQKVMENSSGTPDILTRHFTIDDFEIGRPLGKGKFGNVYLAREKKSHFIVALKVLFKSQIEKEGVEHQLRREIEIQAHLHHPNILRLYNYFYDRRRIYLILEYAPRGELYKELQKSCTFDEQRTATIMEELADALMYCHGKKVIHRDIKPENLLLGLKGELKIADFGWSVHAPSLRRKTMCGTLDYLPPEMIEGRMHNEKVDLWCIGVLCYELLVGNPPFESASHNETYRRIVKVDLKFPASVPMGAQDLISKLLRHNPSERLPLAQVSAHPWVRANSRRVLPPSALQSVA

- solubility [4]: Soluble
SMILES: CCN(CC)C(=O)Nc1nc2ccc(-c3ccc4ncn(CCN5CCOCC5)c(=O)c4c3)cc2[nH]1
- IC50 [1]: 1.76 µM
- IC50 [2]: 8.13 µM
- IC50 [3]: 2.52 µM

- solubility [4]: Insoluble
- IC50 [5]: 0.0271 µM
- IC50 [6]: 0.33 µM
SMILES: CCC(=O)Nc1nc2ccc(-c3ccc4ncn(CCc5c[nH]c6ccccc56)c(=O)c4c3)cc2[nH]1
- IC50 [1]: 0.55 µM
- IC50 [2]: 1.67 µM
- IC50 [3]: 1.23 µM

- IC50 [5]: 0.0219 µM
- IC50 [6]: 0.273 µM
- inhibition [11]: Dose-dependent effect
- inhibition [12]: Dose-dependent effect
SMILES: CCC(=O)Nc1nc2ccc(-c3ccc4ncn(CCN5CCOCC5)c(=O)c4c3)cc2[nH]1
- viability at 1 µM [7]: 89%
- IC50 [1]: 0.38 µM
- IC50 [2]: 1.09 µM
- IC50 [3]: 0.77 µM
- Activity [8]: Dose-dependent effect
- Activity [9]: Active
- Activity [10]: Active
- Activity [13]: Dose-dependent effect
- Activity [14]: 36.36%
- Activity [15]: 38.28%
- Activity [16]: 21.84%
- Activity [17]: 28.68%
- Activity [18]: 25.43%
- Activity [19]: 39.38%
- Activity [20]: 5.59%
- Activity [21]: 6.99%
- Activity [22]: 4.27%
- Activity [23]: 2.71%
- Activity [24]: 4.02%
- viability at 2 µM [25]: 68.2%
- Activity [26]: 11.61%
- Activity [27]: 8.25%
- Activity [28]: 11.9%
- viability at 4 µM [29]: 53.4%
- Activity [30]: 15.33%
- Activity [31]: 15.41%
- Activity [32]: 15.91%
- Activity [33]: Active
- Activity [34]: Active
- Activity [35]: Active
- Activity [36]: Dose-dependent effect
- Activity [37]: 76.19%
- Activity [38]: Active

Continued, molecule first:

SMILES: CCC(=O)Nc1nc2ccc(-c3ccc4nc(CN5CCN(C(=O)CC)CC5)n(C)c(=O)c4c3)cc2[nH]1
- IC50 [1]: > 20 µM
- IC50 [2]: > 20 µM
- IC50 [3]: 5.49 µM

SMILES: CCC(=O)Nc1nc2ccc(-c3ccc4ncn(CC(=O)N5CCOCC5)c(=O)c4c3)cc2[nH]1
- IC50 [1]: > 20 µM
- IC50 [2]: > 20 µM
- IC50 [3]: > 20 µM

SMILES: Cc1cc(Nc2cc(N3CCN(C)CC3)nc(/C=C/c3ccccc3)n2)n[nH]1 [ENMD-2076]
- IC50 [1]: 0.48 µM
- IC50 [2]: 0.67 µM

Source: ChEMBL document CHEMBL4765263, “Design, synthesis, biological evaluation of 6-(2-amino-1H-benzo[d]imidazole-6-yl)quinazolin-4(3H)-one derivatives as novel anticancer agents with Aurora kinase inhibition” (Eur J Med Chem, 2020)
